Consider eleven compounds from paper PMC9933479 (ACS Omega, 2023).

Common to all, as to assay: MTT assay, cytotoxicity/growth inhibition
Background: Tetrazolium dyes change colour on reduction, which living cells bring about.

One data set relates to MCF-7 (breast carcinoma). The format is cell-based. The settings on record: Homo sapiens; for IC50: MCF7; for inhibition at 20 µM: MCF7, 48 h, read-out: Cytotoxic Activity (% Growth Inhibition). A digest of the protocol: (§1)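 Cells were grown in RPMI (A549, HCT-116, PC-3) or DMEM (MCF-7) with 10% FBS at 37 °C and 5% CO2. Seeding per well was […] and PC-3 8 × 10^4 cells. […] MTT 250 μg/mL, 4 h; DMSO; A570; triplicate; mean ± SE.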

In a further data set the test system is A549 (lung carcinoma). The class given is cell-based, human. As to conditions: for Cytotoxic Activity (% Growth Inhibition): A549, 20 μM concentration, MTT, 48 h, 20 µM; for IC50 / inhibition at 20 µM: Homo sapiens; for IC50: A549; for inhibition at 20 µM: A549, 48 h, read-out: Cytotoxic Activity (% Growth Inhibition), A549, 20 μM concentration, MTT, 48 h. The gist of the method:
as §1

Data set [1] has as its system PC-3 (prostate carcinoma). The class given is cell-based. The settings on record: Homo sapiens; for inhibition at 20 µM: 48 h, read-out: Cytotoxic Activity (% Growth Inhibition). A digest of the protocol:
as §1

Data set [2] relates to HCT-116 (colon carcinoma). The class given is cell-based. As to conditions: Homo sapiens; for IC50: HCT-116; for inhibition at 20 µM: HCT-116, 48 h, read-out: Cytotoxic Activity (% Growth Inhibition). The gist of the method: as §1

Consider `C=C1CC[C@@H]2[C@](C)(CO)[C@H](O)CC[C@@]2(C)[C@@H]1C/C=C1/C(=O)OC[C@H]1O` [Compound 1, Andrographolide, reference compound], for which the IC50 (in the data set with MCF-7 (breast carcinoma); in the data set on A549 (lung carcinoma); in data set [1]; in data set [2]) was greater than 20 µM in each case. For the same compound, the inhibition at 20 µM in the data set on MCF-7 (breast carcinoma) came to 42.93 ± 0.05%; in the data set on A549 (lung carcinoma), 21%; in data set [1], 0%; in data set [2], 4.86 ± 0.25%. Besides, the “Cytotoxic Activity (% Growth Inhibition)” value in the data set with A549 (lung carcinoma) is recorded as 21.64 ± 0.22%.
Consider `C[C@@]12COC(c3ccccc3)O[C@@H]1CC[C@]1(C)C2CC=C(COC(=O)c2ccccc2)[C@H]1/C=C/C1=CCOC1=O` (stereo partly drawn) [Compound 8a, ((4aR,6aR,7S,10bR)-6a,10b-Dimethyl-7-((E)-2-(2-oxo-2,5-dihydrofuran-3-yl)vinyl)-3-phenyl-4a,5,6,6a,7,10,10a,10b-octahydro-1H-naphtho[2,1-d][1,3]dioxin-8-yl)methyl Benzoate], for which the IC50 (in general, the midpoint of a concentration-inhibition curve) in the data set on MCF-7 (breast carcinoma) is greater than 20 µM; with A549 (lung carcinoma), 10.6 µM; in data set [1], greater than 20 µM; in data set [2], greater than 20 µM. The inhibition at 20 µM stood at 9.68 ± 0.14% in the data set on MCF-7 (breast carcinoma), 72% in the data set on A549 (lung carcinoma), 0% in data set [1] and 21.12 ± 0.19% in data set [2]. Besides, the “Cytotoxic Activity (% Growth Inhibition)” value in the data set with A549 (lung carcinoma) turned out to be 72.82 ± 0.05%.
Take `COc1cccc(C(=O)OCC2=CCC3[C@]4(C)COC(c5ccccc5)O[C@@H]4CC[C@@]3(C)[C@@H]2/C=C/C2=CCOC2=O)c1` (stereo partly drawn) [Compound 8b, ((4aR,6aR,7S,10bR)-6a,10b-Dimethyl-7-((E)-2-(2-oxo-2,5-dihydrofuran-3-yl)vinyl)-3-phenyl-4a,5,6,6a,7,10,10a,10b-octahydro-1H-naphtho[2,1-d][1,3]dioxin-8-yl)methyl 3-Methoxybenzoate]: the inhibition at 20 µM with MCF-7 (breast carcinoma) was 6.04 ± 0.12%; in the data set with A549 (lung carcinoma), less than 52%; in data set [1], 0%; in data set [2], 11.72 ± 0.11%. Also, the “Cytotoxic Activity (% Growth Inhibition)” value in the data set with A549 (lung carcinoma) was found to be 48.88 ± 0.17%.
With `C[C@@]12COC(c3ccccc3)O[C@@H]1CC[C@]1(C)C2CC=C(COC(=O)c2cccc(F)c2)[C@H]1/C=C/C1=CCOC1=O` (stereo partly drawn) [Compound 8c, ((4aR,6aR,7S,10bR)-6a,10b-Dimethyl-7-((E)-2-(2-oxo-2,5-dihydrofuran-3-yl)vinyl)-3-phenyl-4a,5,6,6a,7,10,10a,10b-octahydro-1H-naphtho[2,1-d][1,3]dioxin-8-yl)methyl 3-Fluorobenzoate], the inhibition at 20 µM in the data set with MCF-7 (breast carcinoma) worked out at 2.06 ± 0.04%; in the data set on A549 (lung carcinoma), 41.7 ± 0.45%; in data set [1], 0%; in data set [2] it was 19.3 ± 0.37%.
The corresponding values for `C[C@@]12COC(c3ccccc3)O[C@@H]1CC[C@]1(C)C2CC=C(COC(=O)c2cccc(Cl)c2)[C@H]1/C=C/C1=CCOC1=O` (stereo partly drawn) [Compound 8d, ((4aR,6aR,7S,10bR)-6a,10b-Dimethyl-7-((E)-2-(2-oxo-2,5-dihydrofuran-3-yl)vinyl)-3-phenyl-4a,5,6,6a,7,10,10a,10b-octahydro-1H-naphtho[2,1-d][1,3]dioxin-8-yl)methyl 3-Chlorobenzoate] are 2.4 ± 0.084%, 30.11 ± 0.11%, 0% and 0%.
In the case of `C[C@@]12COC(c3ccccc3)O[C@@H]1CC[C@]1(C)C2CC=C(COC(=O)c2cccc(Br)c2)[C@H]1/C=C/C1=CCOC1=O` (stereo partly drawn) [Compound 8e, ((4aR,6aR,7S,10bR)-6a,10b-Dimethyl-7-((E)-2-(2-oxo-2,5-dihydrofuran-3-yl)vinyl)-3-phenyl-4a,5,6,6a,7,10,10a,10b-octahydro-1H-naphtho[2,1-d][1,3]dioxin-8-yl)methyl 3-Bromobenzoate], the inhibition at 20 µM in the data set with MCF-7 (breast carcinoma) was 0%; in the data set with A549 (lung carcinoma), 31.59 ± 0.23%; in data set [1], 0%; in data set [2], 0%.
As for `C[C@@]12COC(c3ccccc3)O[C@@H]1CC[C@]1(C)C2CC=C(COC(=O)c2cccc(I)c2)[C@H]1/C=C/C1=CCOC1=O` (stereo partly drawn) [Compound 8f, ((4aR,6aR,7S,10bR)-6a,10b-Dimethyl-7-((E)-2-(2-oxo-2,5-dihydrofuran-3-yl)vinyl)-3-phenyl-4a,5,6,6a,7,10,10a,10b-octahydro-1H-naphtho[2,1-d][1,3]dioxin-8-yl)methyl 3-Iodobenzoate], the inhibition at 20 µM in the data set with MCF-7 (breast carcinoma) was determined as 0%; with A549 (lung carcinoma), 30.98 ± 0.25%; in data set [1], 0%; in data set [2], 33.25 ± 0.11%.
Regarding `C[C@@]12COC(c3ccccc3)O[C@@H]1CC[C@]1(C)C2CC=C(COC(=O)c2ccoc2)[C@H]1/C=C/C1=CCOC1=O` (stereo partly drawn) [Compound 8g, ((4aR,6aR,7S,10bR)-6a,10b-Dimethyl-7-((E)-2-(2-oxo-2,5-dihydrofuran-3-yl)vinyl)-3-phenyl-4a,5,6,6a,7,10,10a,10b-octahydro-1H-naphtho[2,1-d][1,3]dioxin-8-yl)methyl Furan-3-carboxylate], the inhibition at 20 µM with MCF-7 (breast carcinoma) was determined as 0%; with A549 (lung carcinoma) it was 40.95 ± 0.39%; in data set [1], 25 ± 0.58%; in data set [2], 0%.
For `C[C@@]12COC(c3ccccc3)O[C@@H]1CC[C@]1(C)C2CC=C(COC(=O)c2cccc(C(F)(F)F)c2)[C@H]1/C=C/C1=CCOC1=O` (stereo partly drawn) [Compound 8h, ((4aR,6aR,7S,10bR)-6a,10b-Dimethyl-7-((E)-2-(2-oxo-2,5-dihydrofuran-3-yl)vinyl)-3-phenyl-4a,5,6,6a,7,10,10a,10b-octahydro-1H-naphtho[2,1-d][1,3]dioxin-8-yl)methyl 3-(Trifluoromethyl)benzoate], the inhibition at 20 µM with MCF-7 (breast carcinoma) was 0%; with A549 (lung carcinoma) it was 69%; in data set [1], 54 ± 0.62%; in data set [2] it was 4.8 ± 0.02%. The “Cytotoxic Activity (% Growth Inhibition)” value in the data set on A549 (lung carcinoma) is 69.48 ± 0.42%.
Consider `C[C@@]12COC(c3ccccc3)O[C@@H]1CC[C@]1(C)C2CC=C(COC(=O)c2ccc(Br)cc2F)[C@H]1/C=C/C1=CCOC1=O` (stereo partly drawn) [Compound 8m, ((4aR,6aR,7S,10bR)-6a,10b-Dimethyl-7-((E)-2-(2-oxo-2,5-dihydrofuran-3-yl)vinyl)-3-phenyl-4a,5,6,6a,7,10,10a,10b-octahydro-1H-naphtho[2,1-d][1,3]dioxin-8-yl)methyl 4-Bromo-2-fluorobenzoate], for which the figures for the inhibition at 20 µM (in the data set with MCF-7 (breast carcinoma); in data set [1]; in data set [2]) were 44 ± 0.24%, 0% and 30.4 ± 0.9%, respectively.
With `COc1cc(C(=O)OCC2=CCC3[C@](C)(CO)[C@H](O)CC[C@@]3(C)[C@@H]2/C=C/C2=CCOC2=O)cc(OC)c1OC` (stereo partly drawn) [Compound 9k, ((1S,5R,6R,8aR)-6-Hydroxy-5-(hydroxymethyl)-5,8a-dimethyl-1-((E)-2-(2-oxo-2,5-dihydrofuran-3-yl)vinyl)-1,4,4a,5,6,7,8,8a-octahydronaphthalen-2-yl)methyl 3,4,5-Trimethoxybenzoate], the results for the inhibition at 20 µM (in the data set with MCF-7 (breast carcinoma); in the data set on A549 (lung carcinoma); in data set [2]) were 41 ± 0.87%, 29.4 ± 0.82% and 19.8 ± 0.68%, respectively.
